{"source": "ChEMBL document CHEMBL4052826", "about": "“Design and Synthesis of Novel Reactive Oxygen Species Inducers for the Treatment of Pancreatic Ductal Adenocarcinoma” (J Med Chem, 2018)", "key": {"MIA PaCa-2 [1]": {"test_system": "MIA PaCa-2", "experiment": "Cytotoxicity against human MIAPaCa2 cells assessed as decrease in cell proliferation after 72 hrs by MTT assay", "assay_type": "functional, cell-based", "summary_of_the_method": "(§1)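 MTT assay. Cells (3000–8000/well) attached overnight in RPMI1640 with 10% FBS; the GR line was kept with 200 nM gemcitabine. Serial dilutions (30 nM–10 μM for most lines) were applied for 72 h. MTT was added at a final 300 μg/mL for 3 h at 37°C, formazan was dissolved in DMSO and A570 read. Inhibition = (1 − OD treated/OD control) × 100. IC50 given as mean ± SD, three independent experiments.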"}, "[2]": {"experiment": "Induction of compound aggregation"}, "[3]": {"experiment": "Induction of compound colloidal behavior"}, "MIA PaCa-2 [4]": {"test_system": "MIA PaCa-2", "experiment": "Induction of unfolded protein response in human MIAPaCa2 cells assessed as upregulation of HSPA5 gene expression after 4 hrs by Bru-seq analysis", "assay_type": "functional, cell-based", "summary_of_the_method": "(§2)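 Nascent RNA sequencing (Bru-seq): 4×10^6 MIA PaCa-2 cells seeded in 10 cm dishes, treated next day for 4 h with drug or DMSO. Bromouridine (2 mM final) added for the last 30 min. Total RNA taken in TRIZOL; labeled RNA immunocaptured, converted to cDNA libraries and deep sequenced. Signal compared with DMSO-treated cells.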"}, "MIA PaCa-2 [5]": {"test_system": "MIA PaCa-2", "experiment": "Induction of unfolded protein response in human MIAPaCa2 cells assessed as upregulation of CHOP expression at 2 uM by Western blot analysis", "assay_type": "functional, cell-based", "conditions": "TDE = time-dependent effect", "summary_of_the_method": "(§3)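 Immunoblotting. Cells (4×10^5) in 60 mm dishes were treated, lysed 30 min at 4°C and quantified by BCA. 40 μg protein was run on SDS-PAGE and transferred to PVDF. Primary antibodies (1:1000) incubated overnight at 4°C, then Dylight 800 secondary, with fluorescent scanning. Bands were normalized to GAPDH or actin loading controls. Mean ± SD, three independent experiments, Student's t-test.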"}, "BXPC-3 [6]": {"test_system": "BXPC-3", "experiment": "Induction of unfolded protein response in human BxPC3 cells assessed as upregulation of CHOP expression at 2 uM by Western blot analysis", "assay_type": "functional, cell-based", "conditions": "TDE = time-dependent effect", "summary_of_the_method": "as §3"}, "PANC-1 [7]": {"test_system": "PANC-1", "experiment": "Induction of unfolded protein response in human PANC1 cells assessed as upregulation of GRP78 expression at 2 uM by Western blot analysis", "assay_type": "functional, cell-based", "conditions": "TDE = time-dependent effect", "summary_of_the_method": "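Cells (4×10^5) seeded in 60 mm dishes, cultured in RPMI1640 with 10% FBS, 5% CO2, 37°C, then compound-treated. Lysed 30 min at 4°C, BCA-quantified, 40 μg protein resolved by SDS-PAGE, transferred to PVDF, probed overnight at 4°C with primary antibodies (1:1000; GAPDH or actin loading control), then Dylight 800 secondary; fluorescence scanned. Bands normalized to loading control; mean ± SD, three independent experiments.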"}, "MIA PaCa-2 [8]": {"test_system": "MIA PaCa-2", "experiment": "Induction of reactive oxygen species generation in human MIAPaCa2 cells assessed as upregulation of HO-1 expression at 2 uM after 4 to 24 hrs by Western blot analysis", "assay_type": "functional, cell-based", "summary_of_the_method": "as §3"}, "BXPC-3 [9]": {"test_system": "BXPC-3", "experiment": "Induction of reactive oxygen species generation in human BxPC3 cells assessed as upregulation of HO-1 expression at 2 uM after 4 to 24 hrs by Western blot analysis", "assay_type": "functional, cell-based", "summary_of_the_method": "as §3"}, "MIA PaCa-2 [10]": {"test_system": "MIA PaCa-2", "experiment": "Inhibition of mtDNA transcription from LSP promoter in human MIAPaCa2 cells at 5 times IC50 after 4 hrs by Bru-seq analysis", "assay_type": "functional, cell-based", "summary_of_the_method": "as §2"}, "MIA PaCa-2 [11]": {"test_system": "MIA PaCa-2", "experiment": "Antitumor activity against human MIAPaCa2 cells xenografted in NOD/SCID mouse assessed as tumor volume at 5 mg/kg, ip administered 5 times a week until day 44 (reference value: 1291 +/- 168 mm'3)", "assay_type": "functional"}, "Mus musculus [12]": {"test_system": "Mus musculus", "experiment": "Toxicity in NOD/SCID mouse xenografted with human MIAPaCa2 cells assessed as weakness at 5 mg/kg, ip administered 5 times a week until day 44", "assay_type": "organism-based", "conditions": "in vivo", "summary_of_the_method": "(§4)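 Subcutaneous flank MIA PaCa-2 xenografts (2.0×10^6 cells) in 6-week NOD/SCID mice, randomized at 65 mm3 (n=5/group: vehicle or drug). Dosed ip in 5% DMSO/60% propylene glycol/35% saline, five days on/two off, to day 44. Body weight tracked and mice watched for weakness, weight loss or lethargy; mean ± SEM.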"}, "Mus musculus [13]": {"test_system": "Mus musculus", "experiment": "Toxicity in NOD/SCID mouse xenografted with human MIAPaCa2 cells assessed as body weight loss at 5 mg/kg, ip administered 5 times a week until day 44", "assay_type": "organism-based", "conditions": "in vivo", "summary_of_the_method": "as §4"}, "Mus musculus [14]": {"test_system": "Mus musculus", "experiment": "Toxicity in NOD/SCID mouse xenografted with human MIAPaCa2 cells assessed as lethargy at 5 mg/kg, ip administered 5 times a week until day 44", "assay_type": "organism-based", "conditions": "in vivo", "summary_of_the_method": "as §4"}, "Mus musculus [15]": {"test_system": "Mus musculus", "experiment": "Toxicity in NOD/SCID mouse xenografted with human MIAPaCa2 cells assessed as microscopic changes in kidney at 5 mg/kg, ip administered 5 times a week until day 44 by hematoxylin and eosin staining-based inverted microscopic method", "assay_type": "organism-based", "conditions": "in vivo", "summary_of_the_method": "(§5)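 Necropsy after the 44-day ip course in MIA PaCa-2 xenograft-bearing NOD/SCID mice: heart, kidney, liver, lung, spleen and pancreas fixed in 10% neutral buffered formalin, paraffin-embedded, sectioned and stained with hematoxylin and eosin. Sections examined by inverted microscope at 20X, compared with vehicle-treated animals.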"}, "Mus musculus [16]": {"test_system": "Mus musculus", "experiment": "Toxicity in NOD/SCID mouse xenografted with human MIAPaCa2 cells assessed as microscopic changes in heart at 5 mg/kg, ip administered 5 times a week until day 44 by hematoxylin and eosin staining-based inverted microscopic method", "assay_type": "organism-based", "conditions": "in vivo", "summary_of_the_method": "as §5"}, "Mus musculus [17]": {"test_system": "Mus musculus", "experiment": "Toxicity in NOD/SCID mouse xenografted with human MIAPaCa2 cells assessed as microscopic changes in spleen at 5 mg/kg, ip administered 5 times a week until day 44 by hematoxylin and eosin staining-based inverted microscopic method", "assay_type": "organism-based", "conditions": "in vivo", "summary_of_the_method": "as §5"}, "MIA PaCa-2 [18]": {"test_system": "MIA PaCa-2", "experiment": "Antitumor activity against human MIAPaCa2 cells xenografted in NOD/SCID mouse assessed as tumor volume at 5 mg/kg, ip administered 5 times a week for 48 days (reference value: 1503 +/- 189 mm'3)", "assay_type": "functional", "summary_of_the_method": "(§6)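 MIA PaCa-2 subcutaneous xenografts in NOD/SCID mice, randomized at 75 mm3. Test agent was given at 5 mg/kg five times a week. Gemcitabine was given at 15 mg/kg either once weekly for 48 days or twice weekly for 15 days. Groups were n=3–4. Tumor volume was measured by caliper, given as mean ± SEM, and compared by unpaired t test.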"}, "MIA PaCa-2 [19]": {"test_system": "MIA PaCa-2", "experiment": "Antitumor activity against human MIAPaCa2 cells xenografted in NOD/SCID mouse assessed as tumor volume at 5 mg/kg, ip administered 5 times a week co-administered with gemcitabine at 15 mg/kg administered once a week for 48 days (reference value: 1503 +/- 189 mm'3)", "assay_type": "functional", "summary_of_the_method": "as §6"}, "Mus musculus [20]": {"test_system": "Mus musculus", "experiment": "Toxicity in NOD/SCID mouse xenografted with human MIAPaCa2 cells assessed as body weight loss at 5 mg/kg, ip administered 5 times a week co-administered with gemcitabine at 15 mg/kg administered once a week for 48 days", "assay_type": "organism-based", "conditions": "in vivo, 1152 h", "summary_of_the_method": "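MIA PaCa-2 xenografted NOD/SCID mice randomized at 75 mm3 into vehicle (n=4), single-agent (n=3 each) and combination (n=3) arms. Drug given at 5 mg/kg five times a week, gemcitabine at 15 mg/kg once a week, over a 48-day period. Body weight followed; mean ± SEM.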"}, "PANC-1 [21]": {"test_system": "PANC-1", "experiment": "Cytotoxicity against human PANC1 cells assessed as decrease in cell proliferation after 72 hrs by MTT assay", "assay_type": "functional, cell-based", "conditions": "PANC-1, 72 h", "summary_of_the_method": "as §1"}}, "note": "The source made the active and inactive calls. No cut-off for these calls is given here."}
{"smiles": "O=C1C(Nc2ccc(-c3ccccc3)cc2)=CC(=O)c2ncncc21", "values": [{"measurement": "Activity", "setting": "MIA PaCa-2 [1]", "value": "Dose-dependent effect"}, {"measurement": "IC50", "setting": "MIA PaCa-2 [1]; MIA PaCa-2, 72 h", "value": 900, "unit": "nM"}, {"measurement": "Activity", "setting": "[2]", "value": "Active"}, {"measurement": "Activity", "setting": "[3]", "value": "Active"}, {"measurement": "Activity", "setting": "MIA PaCa-2 [4]", "value": "Dose-dependent effect"}, {"measurement": "Activity", "setting": "MIA PaCa-2 [5]", "value": "Tde"}, {"measurement": "Activity", "setting": "BXPC-3 [6]", "value": "Tde"}, {"measurement": "Activity", "setting": "PANC-1 [7]", "value": "Tde"}, {"measurement": "Activity", "setting": "MIA PaCa-2 [8]", "value": "Active"}, {"measurement": "Activity", "setting": "BXPC-3 [9]", "value": "Active"}, {"measurement": "inhibition", "setting": "MIA PaCa-2 [10]", "value": "Active"}, {"measurement": "Activity", "setting": "MIA PaCa-2 [11]", "value": 308, "unit": "mm3"}, {"measurement": "Activity", "setting": "Mus musculus [12]", "value": "Non-Toxic"}, {"measurement": "Activity", "setting": "Mus musculus [13]", "value": "Non-Toxic"}, {"measurement": "Activity", "setting": "Mus musculus [14]", "value": "Non-Toxic"}, {"measurement": "Activity", "setting": "Mus musculus [15]", "value": "Non-Toxic"}, {"measurement": "Activity", "setting": "Mus musculus [16]", "value": "Non-Toxic"}, {"measurement": "Activity", "setting": "Mus musculus [17]", "value": "Non-Toxic"}, {"measurement": "Activity", "setting": "MIA PaCa-2 [18]", "value": 248, "unit": "mm3"}, {"measurement": "Activity", "setting": "MIA PaCa-2 [19]", "value": 163, "unit": "mm3"}, {"measurement": "Activity", "setting": "Mus musculus [20]", "value": "Non-Toxic"}, {"measurement": "IC50", "setting": "PANC-1 [21]", "value": 400, "unit": "nM"}]}
